Published values of several laboratories.
Each line is one published result; the experiments were not run side by side.
Target: Serine/threonine-protein kinase BRSK2 (BRSK2, Homo sapiens, UniProt Q8IWQ3)
Sequence (Q8IWQ3 1-736, as in one of the studies): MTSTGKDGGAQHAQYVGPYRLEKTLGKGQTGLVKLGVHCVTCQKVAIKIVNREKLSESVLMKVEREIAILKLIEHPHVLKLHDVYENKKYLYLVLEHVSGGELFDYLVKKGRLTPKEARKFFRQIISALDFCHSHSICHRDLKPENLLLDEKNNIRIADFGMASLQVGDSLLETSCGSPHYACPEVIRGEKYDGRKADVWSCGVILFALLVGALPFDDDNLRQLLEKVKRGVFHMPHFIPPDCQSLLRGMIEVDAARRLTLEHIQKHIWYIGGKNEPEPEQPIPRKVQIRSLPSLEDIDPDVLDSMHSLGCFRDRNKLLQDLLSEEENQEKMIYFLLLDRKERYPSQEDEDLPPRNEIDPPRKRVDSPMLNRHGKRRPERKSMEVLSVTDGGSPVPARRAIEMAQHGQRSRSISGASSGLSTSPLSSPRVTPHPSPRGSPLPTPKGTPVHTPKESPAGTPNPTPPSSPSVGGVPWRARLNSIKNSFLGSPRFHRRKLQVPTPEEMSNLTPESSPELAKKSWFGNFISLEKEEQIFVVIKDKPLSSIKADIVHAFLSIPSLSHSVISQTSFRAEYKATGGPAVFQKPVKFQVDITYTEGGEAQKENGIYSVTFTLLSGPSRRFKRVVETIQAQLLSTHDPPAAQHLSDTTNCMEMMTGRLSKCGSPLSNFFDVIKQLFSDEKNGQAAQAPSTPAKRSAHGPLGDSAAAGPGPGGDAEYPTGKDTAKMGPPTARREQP

| SMILES | test | conditions | remaining binding [%] |
| --- | --- | --- | --- |
| C[C@H](c1ccnc(Nc2nc3ccc(-c4cc(N(C)C)ncn4)cc3[nH]2)c1)N1CCN(C(=O)CC(F)(F)F)CC1 | cell-free assay, competition with immobilised ligand | 0.1 µM | 100 |
| C[C@@H](c1ccc(-n2cnc3c(N)ncnc32)cc1)N1CCc2nn(C)c(Cc3ccccc3)c2C1=O | binding, competition with immobilised ligand | 0.1 µM | 90 |
| CNC(=O)[C@@H]1CC[C@@H](n2c(-c3ccc4cnccc4c3)nc3ccc(C(=O)NCc4cccc(C(N)=O)c4)cc32)C1 | binding, competition with immobilised ligand | 1 µM | 93 |
| c1cnn2ncc(-c3ccnc(N4CCC45COC5)n3)c2c1 | binding | 1 µM | 84 |
| COc1ccc2cc(OCC3(C(=O)O)CN(C(=O)c4ccc(F)cc4)C3)ccc2c1 | cell-free assay, competition with immobilised ligand | 1 µM | 100 |
| C=CC(=O)N1CCC(C(=O)NCC(=O)N2CCN(c3nc(-c4cnc(N)nc4C(F)F)nc(N4CCOCC4)n3)CC2)CC1 | binding, competition with immobilised ligand | 1 µM | 100 |
| CC1CCCN1c1nccc(-c2cnn3ncccc23)n1 (stereo not drawn) | binding | 1 µM | 100 |
| COc1cnc(Nc2cccc(S(N)(=O)=O)c2)nc1N1CCN(c2ccccc2)C(=O)C1 | binding, competition with immobilised ligand | 1 µM | 100 |
| C[C@H](c1ccc(F)cc1)N(Cc1cccc(C(=O)O)c1)C(=O)c1cnc2ccccc2c1 | cell-free assay, competition with immobilised ligand | 1 µM | 100 |
| O=C(c1ccc(Nc2nccc(-c3cc4ccccc4s3)n2)cc1)N1CCC(N2CCCC2)CC1 | binding, competition with immobilised ligand | 1 µM | 91 |
| N[C@@H]1CCN(c2nccc(-c3cnn4ncccc34)n2)C1 | binding | 1 µM | 100 |
| Nc1cnc(N2CCc3cc(S(=O)(=O)Nc4c(F)cc(Cl)cc4F)cc(N4CCCC4=O)c32)nc1 | cell-free assay, competition with immobilised ligand | 1 µM | 80 |
| CCN1CCN(Cc2ccc(C(=O)Nc3ccc(C)c(Oc4ccc5c(c4)CC(=O)N5)c3)cc2C(F)(F)F)CC1 | binding, competition with immobilised ligand | 1 µM | 100 |
| O=C(c1ccc(Nc2ncc(Cl)c(-c3ccc(Cl)s3)n2)cc1)N1CCC(N2CCCC2)CC1 | binding, competition with immobilised ligand | 1 µM | 58 |
| O=C(O)[C@@H]1[C@@H](Cn2nnc3ccccc3c2=O)CC[C@H]1C(=O)c1ccc(OCCC2CCOCC2)cc1 | cell-free assay, competition with immobilised ligand | 1 µM | 100 |
| F[C@@H]1CCN(c2nccc(-c3cnn4ncccc34)n2)C1 | binding | 1 µM | 100 |
| O=C(c1ccc(Nc2ncc(Cl)c(-c3cc4ccccc4s3)n2)cc1)N1CCC(N2CCCC2)CC1 | binding, competition with immobilised ligand | 1 µM | 53 |
| COc1ccnn2ncc(-c3ccnc(N(C)C)n3)c12 | binding | 1 µM | 76 |
| O=C(Nc1c[nH]nc1C(=O)NC1CCNCC1)c1cc(F)cc(F)c1 | binding, competition with immobilised ligand | 1 µM | 100 |
| C[C@@H]1CCN(c2nccc(-c3cnn4ncccc34)n2)C1 | binding | 1 µM | 91 |
| CCCCN(CCCC)C(=O)CN1C[C@H](c2cc(OC)c3c(c2)OCO3)[C@@H](C(=O)O)[C@@H]1CC(C)(C)CCC | cell-free assay, competition with immobilised ligand | 1 µM | 95.6 |
